# Measured values as given in ChEMBL document CHEMBL1153504, “Short-acting 5-(trifluoromethyl)pyrido[4,3-d]pyrimidin-4(3H)-one derivatives as orally-active calcium-sensing receptor antagonists” (Bioorg Med Chem Lett, 2009).
# The source made the active and inactive calls. The rule behind the calls is not given here.
# Columns and labels:
# [1] = Antagonist activity at human calcium receptor expressed in HEK293 cells assessed as inhibition of extracellular calcium-induced release of intracellular calcium strores into cytosol by FLIPR assay; type: functional, cell-based
# [2] = Cmax in Sprague-Dawley rat at 1 mg/kg, iv; type: ADME, organism-based; set-up: dose 1 mg/kg, route intravenous; settings: in vivo
# In short: (§1)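 Male Sprague-Dawley rats, n = 2–5. iv dosing in glycerol formal containing 2% DMSO; po dosing as a spray dried dispersion. Plasma compound levels followed for PK parameters.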
# [3] = Cmax in Sprague-Dawley rat at 10 mg/kg, po; type: ADME, organism-based; set-up: dose 10 mg/kg, route oral; settings: in vivo; in short: as §1
# [4] = Tmax in Sprague-Dawley rat at 1 mg/kg, iv; type: ADME, organism-based; set-up: dose 1 mg/kg, route intravenous; settings: in vivo; in short: as §1
# [5] = Plasma clearance in Sprague-Dawley rat at 1 mg/kg, iv; type: ADME, organism-based; set-up: dose 1 mg/kg, route intravenous; in short: as §1
# [6] = (§2) Volume of distribution at steady state in Sprague-Dawley rat at 1 mg/kg, iv; type: ADME, organism-based; set-up: dose 1 mg/kg, route intravenous; settings: Sprague-Dawley, in vivo, read-out: Vdss; in short: as §1
# [7] = (§3) Terminal half life in Sprague-Dawley rat at 1 mg/kg, iv; type: ADME, organism-based; set-up: dose 1 mg/kg, route intravenous; settings: Sprague-Dawley, in vivo, read-out: beta t1/2 (converted); in short: as §1
# [8] = AUC in Sprague-Dawley rat at 1 mg/kg, iv; type: ADME, organism-based; set-up: dose 1 mg/kg, route intravenous; settings: plasma; in short: as §1
# [9] = system: Rattus norvegicus; assay: Induction of bone formation in Sprague-Dawley rat assessed as stimulation of PTH level in plasma at 1 mg/kg, iv after 2 mins by ELISA; type: functional
# In short: (§4)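 Male Sprague-Dawley rats, n = 5/6, given a single iv or po dose. Plasma PTH 1-84 measured by an ELISA specific for full-length rat PTH 1-84. Earliest sampling at ~2 min; comparison against baseline in vehicle-treated animals.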
# [10] = system: Rattus norvegicus; assay: Induction of bone formation in Sprague-Dawley rat assessed as stimulation of PTH level in plasma at 1 mg/kg, iv after 2 mins relative by ELISA to basal level; type: functional; in short: as §4
# [11] = system: Rattus norvegicus; assay: Induction of bone formation in Sprague-Dawley rat assessed as stimulation of PTH level in plasma at dose 10 mg/kg, po by ELISA; type: functional; in short: as §4
# [12] = system: Rattus norvegicus; assay: Induction of bone formation in Sprague-Dawley rat assessed as transient stimulation of PTH level in plasma at dose 10 mg/kg, po on day 1 by ELISA; type: functional, organism-based; set-up: dose 10 mg/kg
# [13] = system: Rattus norvegicus; assay: Induction of bone formation in Sprague-Dawley rat assessed as transient stimulation of PTH level in plasma at dose 10 mg/kg, po administered for 5 days measured on day 5 by ELISA; type: functional, organism-based; set-up: dose 10 mg/kg
# [14] = system: Rattus norvegicus; assay: Induction of bone formation in Sprague-Dawley rat assessed as sustained elevation of PTH level in plasma at dose 10 mg/kg, po administered for 5 days measured on day 5 by ELISA; type: functional, organism-based; set-up: dose 10 mg/kg
# [15] = system: Rattus norvegicus; assay: as §2; type: ADME, organism-based; set-up: dose 1 mg/kg, route intravenous; settings: in vivo; in short: as §1
# [16] = system: Rattus norvegicus; assay: as §3; type: ADME, organism-based; set-up: dose 1 mg/kg, route intravenous; settings: in vivo; in short: as §1
# [17] = target: Voltage-gated inwardly rectifying potassium channel KCNH2 (Homo sapiens, UniProt Q12809); assay: Inhibition of human ERG
# Chain of Voltage-gated inwardly rectifying potassium channel KCNH2 (Q12809 whole entry): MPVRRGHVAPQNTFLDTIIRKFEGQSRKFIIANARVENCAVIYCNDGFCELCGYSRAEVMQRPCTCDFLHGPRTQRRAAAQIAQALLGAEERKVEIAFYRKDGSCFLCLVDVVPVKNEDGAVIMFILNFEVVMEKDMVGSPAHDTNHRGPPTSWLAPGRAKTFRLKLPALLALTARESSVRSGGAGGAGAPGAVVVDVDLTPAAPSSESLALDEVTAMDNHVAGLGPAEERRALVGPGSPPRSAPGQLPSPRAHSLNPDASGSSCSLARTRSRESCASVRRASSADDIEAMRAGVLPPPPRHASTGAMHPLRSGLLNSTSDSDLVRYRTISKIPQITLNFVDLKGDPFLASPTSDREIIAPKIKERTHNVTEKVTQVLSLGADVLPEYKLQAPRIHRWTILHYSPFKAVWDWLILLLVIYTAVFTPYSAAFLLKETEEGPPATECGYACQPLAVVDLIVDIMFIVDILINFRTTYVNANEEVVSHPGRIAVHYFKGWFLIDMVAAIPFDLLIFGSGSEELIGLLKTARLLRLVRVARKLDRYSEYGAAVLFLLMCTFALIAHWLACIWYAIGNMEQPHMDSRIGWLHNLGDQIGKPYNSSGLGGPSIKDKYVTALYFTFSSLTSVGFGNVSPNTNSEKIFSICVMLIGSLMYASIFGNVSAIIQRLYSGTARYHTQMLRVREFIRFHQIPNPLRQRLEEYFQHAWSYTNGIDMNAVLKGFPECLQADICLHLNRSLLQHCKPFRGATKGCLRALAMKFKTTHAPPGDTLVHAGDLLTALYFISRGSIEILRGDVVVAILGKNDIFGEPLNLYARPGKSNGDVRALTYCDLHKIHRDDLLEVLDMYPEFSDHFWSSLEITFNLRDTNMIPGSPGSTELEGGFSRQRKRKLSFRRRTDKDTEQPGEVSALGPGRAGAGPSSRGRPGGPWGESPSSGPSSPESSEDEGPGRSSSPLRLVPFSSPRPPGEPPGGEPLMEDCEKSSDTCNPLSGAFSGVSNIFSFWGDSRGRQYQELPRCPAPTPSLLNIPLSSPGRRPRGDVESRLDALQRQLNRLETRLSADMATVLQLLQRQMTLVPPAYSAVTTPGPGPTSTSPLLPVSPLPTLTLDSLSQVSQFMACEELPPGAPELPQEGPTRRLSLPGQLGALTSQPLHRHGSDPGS
# [18] = Half life in human; type: ADME, organism-based; settings: in vivo
# [19] = organism: Rattus norvegicus; assay: Ratio of AUC for 1-aminobenzotriazole led P450 inactivator pretreated Sprague-Dawley rat to AUC for normal Sprague-Dawley rat; type: ADME, organism-based; settings: in vivo
# [20] = Plasma clearance in 1-aminobenzotriazole led P450 inactivator pretreated Sprague-Dawley rat at 1 mg/kg, iv; type: ADME, organism-based; set-up: dose 1 mg/kg, route intravenous
# [21] = organism: Rattus norvegicus; assay: Ratio of half life for 1-aminobenzotriazole led P450 inactivator pretreated Sprague-Dawley rat to half life for normal Sprague-Dawley rat; type: ADME, organism-based; settings: in vivo
smiles,measurement,setting,value
CC(=O)Nc1cccnc1-c1nc2ccnc(C(F)(F)F)c2c(=O)n1[C@H](C)Cc1ccccc1,IC50,[1],19 nM
O=c1c2c(C(F)(F)F)nccc2nc(-c2cccc(F)c2O)n1CCc1ccccc1,IC50,[1],610 nM
C[C@H](Cc1ccc(F)c(F)c1)n1c(-c2ncccc2O)nc2ccnc(C(F)(F)F)c2c1=O,IC50,[1],8 nM
same,Cmax,[2],133 ng/mL
same,Cmax,[3],165 ng/mL
same,Tmax,[4],18 min
same,clearance,[5],46.5 mL/min/kg
same,Vd,[6],8.6 L/kg
same,half-life,[7],234 min
same,AUC,[8],364 ng·h/mL
same,Activity,[9],1303 pg/mL
same,fold change (FC),[10],10
same,Activity,[11],599 pg/mL
same,Activity,[12],Active
same,Activity,[13],Active
same,Activity,[14],inactive
O=c1c2c(C(F)(F)F)nccc2nc(-c2ncccc2O)n1CCc1ccccc1F,IC50,[1],151 nM
C[C@H](Cc1ccccc1)n1c(-c2ncccc2Cl)nc2ccnc(C(F)(F)F)c2c1=O,IC50,[1],79 nM
same,Vdss,[15],6 L/kg
same,beta t1/2,[16],57 min
same,AUC,[8],810 ng·h/mL
O=c1c2c(C(F)(F)F)nccc2nc(-c2ncccc2O)n1CCC1CCCCC1,IC50,[1],36 nM
same,clearance,[5],35.9 mL/min/kg
same,Vd,[6],3.2 L/kg
same,half-life,[7],37.2 min
same,AUC,[8],490 ng·h/mL
CC(C)Oc1nccc2nc(-c3ccccc3O)n(CCc3ccccc3)c(=O)c12,IC50,[1],224 nM
O=c1c2c(C(F)(F)F)nccc2nc(-c2ccccc2Cl)n1CCc1ccccc1,IC50,[1],1070 nM
Cc1nccc2nc(-c3ccccc3O)n(CCc3ccccc3)c(=O)c12,IC50,[1],2990 nM
C[C@@H](Cc1ccccc1)n1c(-c2ccccc2O)nc2ccnc(C(F)(F)F)c2c1=O,IC50,[1],158 nM
C[C@H](Cc1ccccc1)n1c(-c2cccc(F)c2O)nc2ccnc(C(F)(F)F)c2c1=O,IC50,[1],25 nM
same,clearance,[5],31.6 mL/min/kg
same,Vd,[6],3.6 L/kg
same,half-life,[7],91.8 min
same,AUC,[8],528 ng·h/mL
O=c1c2c(C(F)(F)F)nccc2nc(-c2cscn2)n1CCc1ccccc1,IC50,[1],656 nM
CC(C)(Cc1ccc2ccccc2c1)NC[C@@H](O)COc1cccc(Cl)c1C#N,Activity,[17],Active
same,half-life,[18],480 min
O=c1c2c(OC3CCC3)nccc2nc(-c2ccccc2O)n1CCc1ccccc1,IC50,[1],435 nM
C[C@H](Cc1ccccc1)n1c(-c2ncccc2C(F)(F)F)nc2ccnc(C(F)(F)F)c2c1=O,IC50,[1],64 nM
same,Cmax,[2],100 ng/mL
same,Cmax,[3],450 ng/mL
same,Tmax,[4],78 min
same,Vdss,[15],2.9 L/kg
same,beta t1/2,[16],48 min
same,AUC,[8],1200 ng·h/mL
C[C@H](Cc1ccccc1)n1c(-c2cscn2)nc2ccnc(C(F)(F)F)c2c1=O,IC50,[1],216 nM
C[C@H](Cc1ccccc1)n1c(-c2ccccc2O)nc2ccnc(C(F)(F)F)c2c1=O,IC50,[1],41 nM
same,Cmax,[2],125 ng/mL
same,Cmax,[3],350 ng/mL
same,Tmax,[4],30 min
same,clearance,[5],32.2 mL/min/kg
same,Vd,[6],1.4 L/kg
same,half-life,[7],36 min
same,Ratio,[19],4
same,AUC,[8],518 ng·h/mL
same,clearance,[20],7.8 mL/min/kg
same,Activity,[9],921 pg/mL
same,Activity,[11],620 pg/mL
same,Activity,[12],Active
same,Activity,[13],Active
same,Activity,[14],inactive
same,Ratio,[21],7
O=c1c2c(Cl)nccc2nc(-c2ccccc2O)n1CCc1ccccc1,IC50,[1],106 nM
O=c1c2c(C(F)(F)F)nccc2nc(-c2ccccc2O)n1CCc1ccccc1F,IC50,[1],132 nM
COc1ccccc1CCn1c(-c2ncccc2O)nc2ccnc(C(F)(F)F)c2c1=O,IC50,[1],76 nM
O=c1c2c(N3CCCC3)nccc2nc(-c2ccccc2O)n1CCc1ccccc1,IC50,[1],5320 nM
C[C@H](Cc1ccccc1)n1c(-c2ncccc2O)nc2ccnc(C(F)(F)F)c2c1=O,IC50,[1],22 nM
O=c1c2c(C(F)(F)F)nccc2nc(-c2ccccc2O)n1CCc1ccccc1,IC50,[1],50 nM
Cc1cccnc1-c1nc2ccnc(C(F)(F)F)c2c(=O)n1[C@H](C)Cc1ccccc1,IC50,[1],226 nM
C[C@H](Cc1ccccc1)n1c(-c2ccccc2Cl)nc2ccnc(C(F)(F)F)c2c1=O,IC50,[1],152 nM
